Assay results as given in ChEMBL document CHEMBL5113397, “Identification, optimization, and biological evaluation of 3-O-β-chacotriosyl ursolic acid derivatives as novel SARS-CoV-2 entry inhibitors by targeting the prefusion state of spike protein” (Eur J Med Chem, 2022).

Tests used:
[1] = Cytotoxicity against human HEK293T cells overexpressing human ACE2 assessed as inhibition of cell growth incubated for 48 hrs by MTT assay; type: toxicity, cell-based, HEK-293T
Procedure, shortened: (§1)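 Monolayers of 293T-ACE2 or Vero E6 cells in DMEM with 10% FBS were PBS-rinsed and exposed to compounds for 48 h. MTT 0.5 mg/mL was then added for 4 h at 37 °C, formazan dissolved in DMSO, and absorbance read at 570 nm.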

[2] = Cytotoxicity against African green monkey Vero E6 cells assessed as inhibition of cell growth incubated for 48 hrs by MTT assay; type: toxicity, cell-based, Vero C1008; settings: chlorocebus sabaeus; procedure, shortened: as §1
[3] = test system: SARS-CoV-2; assay: Antiviral activity against SARS-CoV-2 Wuhan-HU-1 infected African green monkey Vero E6 cells preincubated for 1 hrs followed by incubation with virus 1 hr and measured after 24 hrs by fluorescence assay; type: functional, organism-based; settings: Severe acute respiratory syndrome coronavirus 2, Wuhan-HU-1, Vero C1008
[4] = Selectivity index, ratio of CC50 for cytotoxicity against African green monkey Vero E6 cells to EC50 for antiviral activity against SARS-CoV-2 Wuhan-Hu-1 infected African green monkey Vero E6 cells; type: toxicity, cell-based, Vero C1008; settings: read-out: Ratio CC50/EC50
[5] = target: Spike glycoprotein (Severe acute respiratory syndrome coronavirus 2, UniProt P0DTC2); assay: Binding affinity to SARS-CoV-2 Spike trimer protein by SPR analysis
Procedure, shortened: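 Compound photo-crosslinked onto the chip; recombinant S-trimer injected at a series of concentrations in PBST (0.1% Tween 20, pH 7.4). Run at 4 °C, 600 s association, 360 s dissociation, 0.5 µL/s flow. Chip regenerated with glycine-HCl pH 2.0; KD from the SPR signals.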

[6] = test system: SARS-CoV-2; assay: Antiviral activity against pseudovirus SARS-CoV-2 spike protein expressed in human HEK293T cells assessed as inhibition of spike protein S2 subunit mediated membrane fusion in African green monkey Vero E6 cells at 2.5 to 20 uM incubated for 0.5 hr and measured after 24 hrs by inverted fluorescence microscopy; type: functional, organism-based; settings: Severe acute respiratory syndrome coronavirus 2, dose 2.5-20 µM, time 24.5 hrs, DDE = dose-dependent effect
Procedure, shortened: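 Effector HEK-293T cells were transfected with GFP/SARS-CoV-2 S plasmid, or an EGFP-only vector as control. They were treated with or without graded compound for 30 min, then overlaid on Vero-E6 target cells seeded 6 h before. After 24 h, three random fields were imaged by inverted fluorescence microscopy.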

[7] = test system: SARS-CoV-2; assay: Antiviral activity against SARS-CoV-2 Wuhan-HU-1 infected African green monkey Vero E6 cells assessed as reduction in N-protein expression at 0.55 to 15 uM by indirect immunofluorescence assay; type: functional, organism-based; settings: Severe acute respiratory syndrome coronavirus 2, dose 0.55-15 µM, DDE = dose-dependent effect

SMILES | CC50 at 48 h [1] [µM] | CC50 at 48 h [2] [µM] | EC50 [3] [µM] | selectivity ratio [4] | Kd [5] [µM] | inhibition [6] | Activity [7]
C[C@H]1[C@H](C)CC[C@]2(C(=O)NCc3ccccc3)CC[C@]3(C)C(=CC[C@@H]4[C@@]5(C)CC[C@H](O[C@@H]6O[C@H](CO)[C@@H](O[C@@H]7O[C@@H](C)[C@H](O)[C@@H](O)[C@H]7O)[C@H](O)[C@H]6O[C@@H]6O[C@@H](C)[C@H](O)[C@@H](O)[C@H]6O)C(C)(C)[C@@H]5CC[C@]43C)[C@H]12 | > 100 |  |  |  |  |  | 
COc1ccc(CNC(=O)[C@]23CC[C@@H](C)[C@H](C)[C@H]2C2=CC[C@@H]4[C@@]5(C)CC[C@H](O[C@@H]6O[C@H](CO)[C@@H](O[C@@H]7O[C@@H](C)[C@H](O)[C@@H](O)[C@H]7O)[C@H](O)[C@H]6O[C@@H]6O[C@@H](C)[C@H](O)[C@@H](O)[C@H]6O)C(C)(C)[C@@H]5CC[C@@]4(C)[C@]2(C)CC3)cc1 | > 100 |  |  |  |  |  | 
COc1ccccc1NC(=O)[C@]12CC[C@@H](C)[C@H](C)[C@H]1C1=CC[C@@H]3[C@@]4(C)CC[C@H](O[C@@H]5O[C@H](CO)[C@@H](O[C@@H]6O[C@@H](C)[C@H](O)[C@@H](O)[C@H]6O)[C@H](O)[C@H]5O[C@@H]5O[C@@H](C)[C@H](O)[C@@H](O)[C@H]5O)C(C)(C)[C@@H]4CC[C@@]3(C)[C@]1(C)CC2 | 43.3 | > 100 | 2.38 | > 42 | 13.9 |  | 
COc1cccc(OC)c1NC(=O)[C@]12CC[C@@H](C)[C@H](C)[C@H]1C1=CC[C@@H]3[C@@]4(C)CC[C@H](O[C@@H]5O[C@H](CO)[C@@H](O[C@@H]6O[C@@H](C)[C@H](O)[C@@H](O)[C@H]6O)[C@H](O)[C@H]5O[C@@H]5O[C@@H](C)[C@H](O)[C@@H](O)[C@H]5O)C(C)(C)[C@@H]4CC[C@@]3(C)[C@]1(C)CC2 | > 100 | > 100 | 2.05 | > 48.8 | 0.78 | Dde | Dde
